This note sets out measurements from ChEMBL document CHEMBL1949645, “In vitro and in vivo antifilarial activity evaluation of 3,6-epoxy [1,5]dioxocines: a new class of antifilarial agents” (Bioorg Med Chem Lett, 2012).

Converted amounts (≈) assume the structure as drawn.

In test [1] the test system is Brugia malayi. In words: Antifilarial activity against microfilariae Brugia malayi by motility assay. It is filed as functional, organism-based. The note with it: for IC50: Brugia malayi. In a few lines: (§1)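 Brugia malayi (sub-periodic strain), female adult worms or microfilariae, scored by motility following the Murthy and Chatterjee method. Compounds and reference DEC dissolved in DMSO, final DMSO below 0.1% in incubation medium; DMSO-only controls. LC100 is the concentration giving 100% loss of motility (parasite death); IC50 is the concentration giving 50% motility inhibition.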

In test [2] the test system is Brugia malayi. The test is described as follows: Antifilarial activity against adult Brugia malayi by motility assay. The test is classed as functional, organism-based. The note with it: for IC50: Brugia malayi. In a few lines: as §1
The test system of test [3] is Brugia malayi. In words: Antifilarial activity against Brugia malayi infected in Meriones unguiculatus assessed as sterilized female worm at 200 mg/kg, sc administered 7 to 8 days post-adult worm transplantation for 5 days measured after 42 days. The test is classed as functional. To be noted: route subcutaneous. In a few lines:
(§2)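 Dosing was s.c. once daily × 5 days: 200 mg/kg (n = 4) or 25 mg/kg (n = 6), with vehicle-treated controls (n = 4). Read-outs were peritoneal-cavity microfilaraemia status, worms recovered (mean ± SD, P vs control) and % sterilized female worms.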

The subject of test [4] is Brugia malayi. The test is described as follows: Growth inhibition of adult Brugia malayi by MTT assay. The test is classed as functional. The essentials:
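Adult female B. malayi worms were exposed in vitro to agents dissolved in DMSO, keeping final DMSO below 0.1%. Controls received DMSO alone. Results are given as mean % inhibition of MTT reduction.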

Test [5] concerns Brugia malayi. The test is described as follows: Antifilarial activity against 5 to 7 months old Brugia malayi infected in Mastomys coucha assessed as reduction in worm burden at 200 mg/kg, sc administered 7 to 8 days post-adult worm transplantation for 5 days measured on day 91 relative to control. It is filed as functional. To be noted: route subcutaneous. Further details: scale not given: the % may be the effect or the level left. In a few lines:
(§3)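 Mastomys coucha harbouring B. malayi were dosed at 200 or 50 mg/kg, with vehicle-treated animals as controls. Male, female and total adult worms recovered were counted and given as mean ± SD. Sterilized female worms were reported as count (%).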

Test [6] concerns Brugia malayi. The test is described as follows: Antifilarial activity against 5 to 7 months old Brugia malayi infected in Mastomys coucha assessed as sterilized female worm at 200 mg/kg, sc administered 7 to 8 days post-adult worm transplantation for 5 days measured on day 91 (reference value: 19.62%). It is filed as functional. The note with it: route subcutaneous. The essentials:
as §3

The subject of test [7] is Brugia malayi. The test is described as follows: Antifilarial activity against Brugia malayi infected in Meriones unguiculatus assessed as sterilized female worm at 25 mg/kg, sc administered 7 to 8 days post-adult worm transplantation for 5 days measured after 42 days. The test is classed as functional. To be noted: route subcutaneous. In a few lines:
as §2

The test system of test [8] is Brugia malayi. In words: Antifilarial activity against 5 to 7 months old Brugia malayi infected in Mastomys coucha assessed as sterilized female worm at 50 mg/kg, sc administered 7 to 8 days post-adult worm transplantation for 5 days measured on day 91 (reference value: 19.62%). The note with it: route subcutaneous. The test is classed as functional. The essentials:
as §3

In test [9] the test system is Brugia malayi. In words: Antifilarial activity against 5 to 7 months old Brugia malayi infected in Mastomys coucha assessed as reduction in worm burden at 50 mg/kg, sc administered 7 to 8 days post-adult worm transplantation for 5 days measured on day 91 relative to control. It is filed as functional. On the set-up: scale not given: the % may be the effect or the level left. The note with it: route subcutaneous. The essentials: as §3

As for `CCC(C)c1cc(/C=C/C(=O)c2ccc(OC)cc2)cc2c1OCC1COC2O1` (racemic), the LC100 in the test on Brugia malayi [1] and in the test with Brugia malayi [2] was above 10 µg/mL throughout.
Take `Cc1cc(/C=C/C(=O)c2ccccc2)cc2c1OCC1COC2O1` (racemic): the Activity with Brugia malayi [3] is listed as 29%. In addition, in the test with Brugia malayi [1], the LC100 amounted to 2.5 µg/mL and the IC50 was 0.9 µg/mL (≈ 2.79 µM). For the same compound, in the test on Brugia malayi [2], the LC100 was 1.25 µg/mL and the half-inhibitory concentration (IC50) is 1 µg/mL (≈ 3.1 µM). For the same compound, the “growth inhibition (GI)” value with Brugia malayi [4] is recorded as 15%.
Take `Cc1cc(/C=C/C(=O)c2ccc(Cl)cc2)cc2c1OCC1COC2O1` (racemic): the Activity in the test with Brugia malayi [3] was found to be 29%. In the test with Brugia malayi [1], the LC100 is 2.5 µg/mL and the IC50 is 1.1 µg/mL (≈ 3.08 µM). Further, in the test on Brugia malayi [2], the LC100 was 1.25 µg/mL and half-maximal inhibition (IC50) required 0.6 µg/mL (≈ 1.68 µM). The “growth inhibition (GI)” value in the test with Brugia malayi [4] was 39%.
For `Cc1ccc(C(=O)/C=C/c2cc(C)c3c(c2)C2OCC(CO3)O2)cc1` (racemic), in the test with Brugia malayi [3], the Activity was 45%. In the test with Brugia malayi [1], this compound returned an LC100 of 5 µg/mL and an IC50 of 1.8 µg/mL (≈ 5.35 µM). In the test with Brugia malayi [2], this compound had an LC100 of 1.25 µg/mL and an IC50 of 0.4 µg/mL (≈ 1.19 µM). Also, the “growth inhibition (GI)” value in the test with Brugia malayi [4] stood at 22%.
In the case of `COc1ccc(C(=O)/C=C/c2cc(C)c3c(c2)C2OCC(CO3)O2)cc1` (racemic), the values for the Activity with Brugia malayi [3], in the test with Brugia malayi [5] and with Brugia malayi [6] were 24%, 32.89% and 24.6%, respectively. The LC100 was above 10 µg/mL in the test with Brugia malayi [1] and 10 µg/mL in the test with Brugia malayi [2]. Also, the IC50 with Brugia malayi [1] was determined as 3.9 µg/mL (≈ 11.1 µM); with Brugia malayi [2], 3.5 µg/mL (≈ 9.93 µM). Further, the “growth inhibition (GI)” value in the test with Brugia malayi [4] is 22%.
As for `CCC(C)c1cc(/C=C/C(=O)c2ccccc2)cc2c1OCC1COC2O1` (racemic), the Activity in the test on Brugia malayi [3] came out at 27%. In the test on Brugia malayi [1], this compound yielded an LC100 of 5 µg/mL and an IC50 of 0.9 µg/mL (≈ 2.47 µM). In the test with Brugia malayi [2], this compound returned an LC100 of 2.5 µg/mL and an IC50 of 0.9 µg/mL (≈ 2.47 µM).
With `CCC(C)c1cc(/C=C/C(=O)c2ccc(Cl)cc2)cc2c1OCC1COC2O1` (racemic), the Activity amounted to 63% in the test with Brugia malayi [3], 38.16% in the test on Brugia malayi [5] and 17.78% with Brugia malayi [6]. In addition, the LC100 in the test with Brugia malayi [1] is 10 µg/mL; in the test on Brugia malayi [2], 5 µg/mL. Further, the IC50 in the test with Brugia malayi [1] was determined as 3.5 µg/mL (≈ 8.77 µM); with Brugia malayi [2] it was 1.6 µg/mL (≈ 4.01 µM).
Turning to `CCC(C)c1cc(/C=C/C(=O)c2ccc(C)cc2)cc2c1OCC1COC2O1` (racemic), in the test on Brugia malayi [1], the LC100 was above 10 µg/mL. In the test on Brugia malayi [2], this compound showed an LC100 of 10 µg/mL and an IC50 of 0.5 µg/mL (≈ 1.32 µM).
On to `O=C(/C=C/c1cc2c(c3ccccc13)OCC1COC2O1)c1ccccc1` (racemic), for which the LC100 with Brugia malayi [1] and with Brugia malayi [2] was above 10 µg/mL each time. The “growth inhibition (GI)” value in the test on Brugia malayi [4] stood at 34%.
On to `O=C(/C=C/c1cc2c(c3ccccc13)OCC1COC2O1)c1ccc(Cl)cc1` (racemic), for which the LC100 with Brugia malayi [1] and in the test with Brugia malayi [2] was above 10 µg/mL throughout. Moreover, in the test with Brugia malayi [4], the “growth inhibition (GI)” value is recorded as 41%.
Turning to `Cc1ccc(C(=O)/C=C/c2cc3c(c4ccccc24)OCC2COC3O2)cc1` (racemic), the LC100 with Brugia malayi [1] and in the test with Brugia malayi [2] was above 10 µg/mL in each case. Further, in the test with Brugia malayi [4], the “growth inhibition (GI)” value was 33%.
`COc1ccc(C(=O)/C=C/c2cc3c(c4ccccc24)OCC2COC3O2)cc1` (racemic): the LC100 in the test with Brugia malayi [1] and in the test on Brugia malayi [2] was above 10 µg/mL in each case. In the test on Brugia malayi [4], the “growth inhibition (GI)” value is 35%.
For the compound `CCN(CC)C(=O)N1CCN(C)CC1.O=C(O)CC(O)(CC(=O)O)C(=O)O` [DIETHYLCARBAMAZINE CITRATE], the values for the Activity in the test with Brugia malayi [7], in the test on Brugia malayi [8] and in the test with Brugia malayi [9] were 11%, 20.59% and 20.18%, respectively.
On to `CCN(CC)C(=O)N1CCN(C)CC1` [DIETHYLCARBAMAZINE], for which, in the test with Brugia malayi [1], the LC100 came out at 500 µg/mL and the IC50 worked out at 354 µg/mL (≈ 1780 µM). Besides, in the test with Brugia malayi [2], the LC100 was determined as 800 µg/mL and the IC50 was found to be 289 µg/mL (≈ 1450 µM). Further, in the test with Brugia malayi [4], the “growth inhibition (GI)” value is given as 64%.
